Reference: ChEMBL document CHEMBL1152612, “Ursolic acid derivatives induce cell cycle arrest and apoptosis in NTUB1 cells associated with reactive oxygen species” (Bioorg Med Chem, 2009)
Active and inactive are the calls of the source. The rule behind the calls is not given here.

Experiments:
[1] = Cytotoxicity against human NTUB1 cells after 72 hrs by MTT assay; type: functional, cell-based; details: NTUB1, 72 h
Procedure, shortened: (§1)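 Cells grown in RPMI 1640 with 10% FBS, penicillin/streptomycin and 2 mM L-glutamine at 37 °C under 5% CO₂. Seeded 1800 cells/well, left overnight, then given graded compound concentrations for 72 h; compounds diluted from DMSO, 0.1% DMSO in medium and in controls. MTT 2 mg/mL in PBS for 3 h, formazan dissolved in DMSO, absorbance 540 nm. Viability given as % of control; IC50 by median-effect analysis, mean ± SD.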

[2] = Cytotoxicity against human NTUB1 cells assessed as cell viability at >30 uM after 72 hrs by MTT assay; type: functional; procedure, shortened: as §1
[3] = Cell cycle arrest in human NTUB1 cells assessed as accumulation at G1 phase at 20 uM after 24 hrs using propidium iodide staining by flow cytometry; type: functional, cell-based
Procedure, shortened: (§2)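 NTUB1 cells plated at 8 × 10⁵ per 10 cm dish and exposed to compound for 24 or 48 h; untreated controls got medium alone. Cells trypsinized, PBS-washed and fixed overnight in ice-cold MeOH at −20 °C, then stained with 50 µg/mL propidium iodide plus RNase A. DNA content was read by flow cytometry, with apoptosis taken as sub-G1 accumulation. Three independent experiments.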

[4] = Cell cycle arrest in human NTUB1 cells assessed as accumulation at S phase at 20 uM after 24 hrs using propidium iodide staining by flow cytometry; type: functional, cell-based; procedure, shortened: as §2
[5] = Cell cycle arrest in human NTUB1 cells assessed as accumulation at G2/M phase at 20 uM after 24 hrs using propidium iodide staining by flow cytometry; type: functional, cell-based; procedure, shortened: as §2
[6] = Induction of apoptosis in human NTUB1 cells assessed as accumulation at subG1 phase at 40 uM after 24 hrs using propidium iodide staining by flow cytometry; type: functional; procedure, shortened: as §2
[7] = test system: PC-3; test: Cytotoxicity against human PC3 cells at 50 uM after 72 hrs by MTT assay; type: functional, cell-based; procedure, shortened: as §1
[8] = test system: A549; test: Cytotoxicity against human A549 cells at 50 uM after 72 hrs by MTT assay; type: functional, cell-based; procedure, shortened: as §1
[9] = Cell cycle arrest in human NTUB1 cells assessed as accumulation at G1 phase at 40 uM after 24 hrs using propidium iodide staining by flow cytometry; type: functional, cell-based; procedure, shortened: as §2
[10] = Induction of apoptosis in human NTUB1 cells assessed as accumulation at subG1 phase at 20 uM after 24 hrs using propidium iodide staining by flow cytometry; type: functional; procedure, shortened: as §2
[11] = Cell cycle arrest in human NTUB1 cells assessed as accumulation at G2/M phase at 40 uM after 24 hrs using propidium iodide staining by flow cytometry; type: functional, cell-based; procedure, shortened: as §2
[12] = Cell cycle arrest in human NTUB1 cells assessed as accumulation at S phase at 40 uM after 24 hrs using propidium iodide staining by flow cytometry; type: functional, cell-based; procedure, shortened: as §2
[13] = target: Tubulin (Homo sapiens) (UniProt P68371+Q9H4B7+P0DPH7+P68366+Q13509+Q71U36+P04350+Q3ZCM7+P07437+P68363+Q9BQE3+Q6PEY2+Q13885+Q9BVA1+Q9BUF5); test: Inhibition of tubulin polymerization in human NTUB1 cells assessed as blockade of microtubule assembly at 10 nM by indirect immunofluorescence staining; type: cell-based
Procedure, shortened: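 NTUB1 cells on coverslips were treated for 24 h, then fixed in 2% formaldehyde/PBS for 20 min and in cold methanol (−20 °C) for 3 min. Stained with anti-α-tubulin monoclonal antibody for 3 h at room temperature, then rhodamine-conjugated secondary antibody for 1 h in the dark. Mounted in 80% glycerol/PBS and examined by fluorescence microscopy.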

Row | SMILES | IC50 [1] [µM] | other results
1 | C[C@H]1[C@H](C)CC[C@]2(C(=O)OCCO)CC[C@]3(C)C(=CC[C@@H]4[C@@]5(C)CC[C@H](O)C(C)(C)[C@@H]5CC[C@]43C)[C@H]12 | 19.5 | –
2 | C[C@H]1[C@H](C)CC[C@]2(C(=O)O)CC[C@]3(C)C(=CC[C@@H]4[C@@]5(C)CCC(=O)OC(C)(C)[C@@H]5CC[C@]43C)[C@H]12 | > 30 | Activity [2]: 63.91%
3 | CC(C)CC(=O)O[C@H]1CC[C@]2(C)[C@H]3CC=C4[C@@H]5[C@@H](C)[C@H](C)CC[C@]5(C(=O)O)CC[C@@]4(C)[C@]3(C)CC[C@H]2C1(C)C | 31 | –
4 | CC(C)=CCOC(=O)[C@]12CC[C@@H](C)[C@H](C)[C@H]1C1=CC[C@@H]3[C@@]4(C)CC[C@H](O)C(C)(C)[C@@H]4CC[C@@]3(C)[C@]1(C)CC2 | 10.9 | –
5 | CCCCCOC(=O)[C@]12CC[C@@H](C)[C@H](C)[C@H]1C1=CC[C@@H]3[C@@]4(C)CC[C@H](O)C(C)(C)[C@@H]4CC[C@@]3(C)[C@]1(C)CC2 | 27.8 | –
6 | C[C@H]1[C@H](C)CC[C@]2(C(=O)O)CC[C@]3(C)C(=CC[C@@H]4[C@@](C)(CCC(=O)O)[C@H](C(C)(C)O)CC[C@]43C)[C@H]12 | > 30 | Activity [2]: 56.04%
7 | CCCC(=O)O[C@H]1CC[C@]2(C)[C@H]3CC=C4[C@@H]5[C@@H](C)[C@H](C)CC[C@]5(C(=O)O)CC[C@@]4(C)[C@]3(C)CC[C@H]2C1(C)C | > 30 | Activity [2]: 76.47%
8 | COC(=O)[C@]12CC[C@@H](C)[C@H](C)[C@H]1C1=CC[C@@H]3[C@@]4(C)CC[C@H](O)C(C)(C)[C@@H]4CC[C@@]3(C)[C@]1(C)CC2 [METHYL URSOLATE] | 37.1 | –
9 | C=C(C)[C@@H]1CC[C@]2(C)[C@H](CC=C3[C@@H]4[C@@H](C)[C@H](C)CC[C@]4(C(=O)O)CC[C@]32C)[C@@]1(C)CCC(=O)OC | > 30 | Activity [2]: 62.77%
10 | C/C=C/C(=O)O[C@H]1CC[C@]2(C)[C@H]3CC=C4[C@@H]5[C@@H](C)[C@H](C)CC[C@]5(C(=O)O)CC[C@@]4(C)[C@]3(C)CC[C@H]2C1(C)C | 11.9 | –
11 | CCC(=O)O[C@H]1CC[C@]2(C)[C@H]3CC=C4[C@@H]5[C@@H](C)[C@H](C)CC[C@]5(C(=O)O)CC[C@@]4(C)[C@]3(C)CC[C@H]2C1(C)C | > 30 | Activity [2]: 72.53%
12 | CCCCOC(=O)[C@]12CC[C@@H](C)[C@H](C)[C@H]1C1=CC[C@@H]3[C@@]4(C)CC[C@H](O)C(C)(C)[C@@H]4CC[C@@]3(C)[C@]1(C)CC2 | 15.6 | –
13 | CCCOC(=O)[C@]12CC[C@@H](C)[C@H](C)[C@H]1C1=CC[C@@H]3[C@@]4(C)CC[C@H](O)C(C)(C)[C@@H]4CC[C@@]3(C)[C@]1(C)CC2 | 18.3 | –
14 | C[C@H]1[C@H](C)CC[C@]2(C(=O)O)CC[C@]3(C)C(=CC[C@@H]4[C@@]5(C)CC[C@H](OC(=O)CCC(=O)O)C(C)(C)[C@@H]5CC[C@]43C)[C@H]12 | 8.65 | Activity [3]: 13.1%; Activity [4]: 18.5%; Activity [5]: 24.1%; Activity [6]: 61.37%; Activity [7]: Active; Activity [8]: Active; Activity [9]: 18.9%; Activity [10]: 7.27%; Activity [11]: 7.36%; Activity [12]: 7.51%
15 | CC(=O)O[C@H]1C(=O)[C@@]2(C)[C@H]([C@H](OC(=O)c3ccccc3)[C@]3(O)C[C@H](OC(=O)[C@H](O)[C@@H](NC(=O)c4ccccc4)c4ccccc4)C(C)=C1C3(C)C)[C@]1(OC(C)=O)CO[C@@H]1C[C@@H]2O | – | Activity [13]: Active
16 | CCOC(=O)[C@]12CC[C@@H](C)[C@H](C)[C@H]1C1=CC[C@@H]3[C@@]4(C)CC[C@H](O)C(C)(C)[C@@H]4CC[C@@]3(C)[C@]1(C)CC2 | 13.5 | –
17 | CCCCCCOC(=O)[C@]12CC[C@@H](C)[C@H](C)[C@H]1C1=CC[C@@H]3[C@@]4(C)CC[C@H](O)C(C)(C)[C@@H]4CC[C@@]3(C)[C@]1(C)CC2 | 26.2 | –
18 | C[C@H]1[C@H](C)CC[C@]2(C(=O)O)CC[C@]3(C)C(=CC[C@@H]4[C@@]5(C)CCC(=O)C(C)(C)[C@@H]5CC[C@]43C)[C@H]12 [URSONIC ACID] | 21.4 | –
19 | COC(=O)[C@]12CC[C@@H](C)[C@H](C)[C@H]1C1=CC[C@@H]3[C@@]4(C)CCC(=O)C(C)(C)[C@@H]4CC[C@@]3(C)[C@]1(C)CC2 | 29.6 | –
20 | CC(=O)O[C@H]1CC[C@]2(C)[C@H]3CC=C4[C@@H]5[C@@H](C)[C@H](C)CC[C@]5(C(=O)O)CC[C@@]4(C)[C@]3(C)CC[C@H]2C1(C)C [O-ACETYLURSOLIC ACID] | 14.3 | –
21 | C[C@H]1[C@H](C)CC[C@]2(C(=O)O)CC[C@]3(C)C(=CC[C@@H]4[C@@]5(C)CC[C@H](O)C(C)(C)[C@@H]5CC[C@]43C)[C@H]12 [URSOLIC ACID] | 29.4 | –
22 | C[C@H]1[C@H](C)CC[C@]2(C(=O)OCC(=O)OC(C)(C)C)CC[C@]3(C)C(=CC[C@@H]4[C@@]5(C)CC[C@H](O)C(C)(C)[C@@H]5CC[C@]43C)[C@H]12 | > 30 | Activity [2]: 64.85%
23 | C=C(C)[C@@H]1CC[C@]2(C)[C@H](CC=C3[C@@H]4[C@@H](C)[C@H](C)CC[C@]4(C(=O)OC)CC[C@]32C)[C@@]1(C)CCC(=O)OC | 15.6 | –
